According to ChEMBL document CHEMBL3804776, “Synthesis and Evaluation of Macrocyclic Peptide Aldehydes as Potent and Selective Inhibitors of the 20S Proteasome” (ACS Med Chem Lett, 2016):
Calls of active or inactive are those of the source. The rule behind the calls is not given here. Residues, ends and D or L forms follow the SMILES beside them. *: point of attachment. Cbz = O=C(OCc1ccccc1)*

Columns and labels:
[1] = tested on: HeLa; assay: Inhibition of 26S proteasome in IL1beta-induced human HeLa cells assessed as reduction in IkappaBalpha degradation at 300 nM to 20 uM preincubated for 2 hrs followed by IL1beta stimulation
[2] = Inhibition of PGPH-like activity of rabbit 20S proteasome using Cbz-LLE-AMC substrate incubated at 37 degC by fluorometric assay; set-up: species or system Oryctolagus cuniculus
[3] = Selectivity ratio of Ki for human liver cathepsin B to Ki for chymotrypsin-like activity of rabbit 20S proteasome
[4] = molecular target: T1, Cathepsin B (Homo sapiens, UniProt P07858); assay: Inhibition of human liver cathepsin B using Cbz-RR-AMC as substrate by fluorometric assay
[5] = species: Homo sapiens; assay: Inhibition of chymotrypsin (unknown origin) using Suc-LLVY-AMC as substrate at 100 uM by fluorometric assay
Procedure, shortened: (§1)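 Fluorometric kinetic enzyme assay run at a single inhibitor concentration of 100 μM. The outcome was scored as whether inhibition occurred at that concentration.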

[6] = tested on: HeLa; assay: Inhibition of 26S proteasome in IL1beta-induced human HeLa cells assessed as reduction in NFkappaB-DNA binding at 20 uM preincubated for 2 hrs followed by IL1beta stimulation by EMSA; type: cell-based
Procedure, shortened: (§2)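 HeLa human cervix carcinoma cells were pretreated with compound at 20 μM for 2 h, then stimulated with IL-1β. Read-outs were Western blot for IκBα phosphorylation (S32/36) and IκBα degradation, with β-actin as loading control, and EMSA for NF-κB DNA binding.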

[7] = Selectivity ratio of Ki for m-calpain (unknown origin) to Ki for chymotrypsin-like activity of rabbit 20S proteasome
[8] = tested on: HeLa; assay: Inhibition of 26S proteasome in TNFalpha-induced human HeLa cells assessed as accumulation of phosphorylated IkappaBalpha at 300 nM to 20 uM preincubated for 2 hrs followed by TNFalpha stimulation by Western blot analysis; type: cell-based
Procedure, shortened: (§3)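 Dose-response in HeLa cells: compound at 0.1, 0.3, 1, 3, 10 and 20 μM before TNFα stimulation, with handling as in the single-dose experiment. Accumulation of phospho-IκBα (S32/36) was measured by Western blot with β-actin as loading control. NF-κB DNA binding was measured by EMSA.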

[9] = Inhibition of chymotrypsin-like activity of rabbit 20S proteasome using Suc-LLVY-AMC substrate incubated at 37 degC by fluorometric assay; set-up: species or system Oryctolagus cuniculus
[10] = species: Oryctolagus cuniculus; assay: Inhibition of trypsin-like activity of rabbit 20S proteasome using Cbz-ARR-AMC substrate at 100 uM incubated at 37 degC by fluorometric assay
Procedure, shortened: as §1

[11] = tested on: HeLa; assay: Inhibition of 26S proteasome in TNFalpha-induced human HeLa cells assessed as reduction in NFkappaB-DNA binding at 300 nM to 20 uM preincubated for 2 hrs followed by TNFalpha stimulation by EMSA; type: cell-based
Procedure, shortened: as §3

[12] = tested on: HeLa; assay: Inhibition of 26S proteasome in TNFalpha-induced human HeLa cells assessed as reduction in NFkappaB-DNA binding at 20 uM preincubated for 2 hrs followed by TNFalpha stimulation by EMSA; type: cell-based
Procedure, shortened: (§4)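 HeLa cells were preincubated for 2 h with 20 μM compound before TNFα stimulation. IκBα S32/36 phosphorylation and IκBα levels were assessed by Western blot (β-actin loading control). NF-κB DNA binding was measured by electrophoretic mobility shift assay.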

[13] = tested on: HeLa; assay: Inhibition of 26S proteasome in IL1beta-induced human HeLa cells assessed as phosphorylation of IkappaBalpha at 20 uM preincubated for 2 hrs followed by IL1beta stimulation by Western blot analysis; type: cell-based
Procedure, shortened: as §2

[14] = molecular target: T2, Calpain-2 catalytic subunit (Homo sapiens, UniProt P17655); assay: Inhibition of m-calpain (unknown origin) using Suc-LY-AMC as substrate by fluorometric assay
T2 sequence (P17655 whole entry): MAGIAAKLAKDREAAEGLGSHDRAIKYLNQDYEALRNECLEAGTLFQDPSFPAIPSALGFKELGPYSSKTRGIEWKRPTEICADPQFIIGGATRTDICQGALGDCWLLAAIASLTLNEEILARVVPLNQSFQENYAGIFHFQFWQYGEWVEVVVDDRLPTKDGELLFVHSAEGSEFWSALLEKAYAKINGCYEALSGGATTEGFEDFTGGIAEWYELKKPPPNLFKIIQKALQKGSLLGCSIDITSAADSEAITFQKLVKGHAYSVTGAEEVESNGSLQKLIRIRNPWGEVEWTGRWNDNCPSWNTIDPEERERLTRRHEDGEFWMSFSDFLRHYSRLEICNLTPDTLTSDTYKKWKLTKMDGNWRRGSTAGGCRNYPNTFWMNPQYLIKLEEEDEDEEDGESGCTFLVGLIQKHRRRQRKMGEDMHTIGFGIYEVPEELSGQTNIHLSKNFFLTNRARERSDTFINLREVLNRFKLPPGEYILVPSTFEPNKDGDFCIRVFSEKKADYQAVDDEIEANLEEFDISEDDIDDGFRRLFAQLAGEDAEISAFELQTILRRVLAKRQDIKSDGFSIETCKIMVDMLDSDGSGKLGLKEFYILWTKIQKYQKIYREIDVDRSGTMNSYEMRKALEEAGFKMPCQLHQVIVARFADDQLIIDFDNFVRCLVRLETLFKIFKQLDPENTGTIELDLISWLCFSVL

[15] = tested on: HeLa; assay: Inhibition of 26S proteasome in IL1beta-induced human HeLa cells assessed as reduction in IkappaBalpha degradation at 20 uM preincubated for 2 hrs followed by IL1beta stimulation by Western blot analysis; type: cell-based
Procedure, shortened: as §2

[16] = tested on: HeLa; assay: Inhibition of 26S proteasome in TNFalpha-induced human HeLa cells assessed as phosphorylation of IkappaBalpha at 20 uM preincubated for 2 hrs followed by TNFalpha stimulation by Western blot analysis; type: cell-based
Procedure, shortened: as §4

[17] = tested on: HeLa; assay: Inhibition of 26S proteasome in TNFalpha-induced human HeLa cells assessed as reduction in IkappaBalpha degradation at 20 uM preincubated for 2 hrs followed by TNFalpha stimulation by Western blot analysis; type: cell-based
Procedure, shortened: as §4

[18] = Inhibition of trypsin-like activity of rabbit 20S proteasome using Cbz-ARR-AMC substrate incubated at 37 degC by fluorometric assay; set-up: species or system Oryctolagus cuniculus
[19] = species: Oryctolagus cuniculus; assay: Inhibition of PGPH-like activity of rabbit 20S proteasome using Cbz-LLE-AMC substrate at 100 uM incubated at 37 degC by fluorometric assay
Procedure, shortened: as §1

[20] = molecular target: T1, Cathepsin B; assay: Inhibition of human liver cathepsin B using Cbz-RR-AMC as substrate at 100 uM by fluorometric assay
Procedure, shortened: as §1

[21] = molecular target: T3, Calpain-2 catalytic subunit (Homo sapiens) (UniProt P17655); assay: Inhibition of m-calpain (unknown origin) using Suc-LY-AMC as substrate at 100 uM by fluorometric assay
T3 sequence (whole entry): T2 sequence (P17655 whole entry)
Procedure, shortened: as §1

Ratio Ki [3]	Ki [4] [nM]	inhibition [5]	Ratio Ki [7]	Ki [9] [nM]	inhibition [10]	Ki [14] [nM]	inhibition [19]	inhibition [20]	inhibition [21]	Compound	inhibition [1]	inhibition [6]	inhibition [8]	inhibition [11]	inhibition [12]	inhibition [13]	inhibition [15]	inhibition [16]	inhibition [17]	other results
4	230	inactive	10	63.5	inactive	653	–	–	–	CC(C)C[C@@H](C=O)NC(=O)[C@H](CC(C)C)NC(=O)[C@H](CC(C)C)NC(=O)OCc1ccccc1 [MG-132] (Cbz-Leu-Leu-Leu-aldehyde)	Active	Active	Active	Active	Active	Active	Active	Active	Active	Ki [2]: 3700 nM
–	3050	inactive	8	241	–	2030	inactive	–	–	CC(C)C[C@@H](C=O)NC(=O)[C@@H]1Cc2ccc(cc2)Oc2cc(ccc2[N+](=O)[O-])C[C@H](NC(=O)OCc2ccccc2)C(=O)N[C@@H](CC(C)C)C(=O)N1	Active	Active	Active	Active	Active	Active	Active	Active	Active	Ki [18]: 8040 nM
–	–	inactive	–	25.5	–	–	–	inactive	inactive	CC(C)C[C@H](NC(=O)[C@H](CCc1ccccc1)NC(=O)CN1CCOCC1)C(=O)N[C@@H](Cc1ccccc1)C(=O)N[C@@H](CC(C)C)C(=O)[C@@]1(C)CO1 [CARFILZOMIB]	–	–	–	–	–	–	–	–	–	–
550	30300	inactive	55	54.5	inactive	2980	inactive	–	–	COc1ccc(C[C@@H]2NC(=O)[C@@H](NC(=O)OCc3ccccc3)Cc3ccc([N+](=O)[O-])c(c3)Oc3ccc(cc3)C[C@@H](C(=O)N[C@H](C=O)CC(C)C)NC2=O)cc1	Active	Active	Active	Active	Active	Active	Active	Active	Active	–
80	2290	inactive	61	28	–	1710	–	–	–	COc1ccc(C[C@H](NC(=O)[C@H](Cc2ccccc2)NC(=O)OCc2ccccc2)C(=O)N[C@@H](Cc2ccccc2)C(=O)N[C@H](C=O)CC(C)C)cc1 (Cbz-FY(Me)FL-aldehyde)	–	–	–	–	–	–	–	–	–	–
–	–	inactive	–	24	–	–	–	inactive	inactive	CC(C)C[C@H](NC(=O)[C@H](Cc1ccccc1)NC(=O)c1cnccn1)B(O)O [BORTEZOMIB]	–	–	–	–	–	–	–	–	–	–
